Assay outcomes as filed in PubChem BioAssay.
Fibroblast inh – antiproliferative effect on LL 47 fibroblasts – human, LL 47 cells, CellTiter-Glo luminescence, primary screen; LL 47 human lung fibroblast viability, ATP luminescence; hits give low values; viability, % at 10 µM; hit rate 1.1% among 85,000; AID 719, 2007;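 active = viability at or below 50% in the single dose screen; inactive = viability above 50%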;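 note: compound exposure lasted 72 h before the ATP readout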
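test system = LL 47 human lung fibroblasts | amount = 1,150 fibroblasts seeded per well | medium = 15% FBS in IMEM | times = overnight cell rest, 72 h compound treatment at 37 °C | measured by = CellTiter-Glo luminescence measuring cellular ATP | read-out = viability percentage against median untreated-cell control | benchmarks = cell-only wells, no compound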
H69AR inhibit – proliferation blockers of H69AR lung cancer cells, primary screen, cell-based, human, 86K library; viability, % at 10 µM; H69AR lung tumor viability, ATP luminescence, 72 h; hits give low values; hit rate 6% among 85,000;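 active = viability at or below 40%; inactive = viability above 40%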;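 note: multidrug resistant small cell line overexpressing MRP-1 efflux transporter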
HCT116 PTEN-null – growth suppression of PTEN-null HCT116, primary screen, cell-based, CellTiter-Glo | HCT116 PTEN-null viability, 60 h; hits give low values | viability, % at 10 µM | hit rate 1.2% among 140,000 | AID 827, 2007;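 active = viability at or below a set limit, 4 SD under the median of all tested compounds, cut at about 3.7% in these data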;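 note: PTEN knockout HCT116 line with beta catenin targeted HCT116 as companion control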
HCT116 bCat-KO – primary screen for growth suppressors in beta-catenin knockout HCT116 cells (colon tumor, human); HCT116 beta-catenin knockout viability, CellTiter-Glo, 60 h; hits give low values; viability, % at 10 µM; hit rate 1.5% among 140,000; AID 818, 2007;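 active = viability at or under a set limit, the compound median less 4 SD, cut at about 6% in these data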
HUVEC prolif 384 – inhibitors of HUVEC proliferation, primary screen, cell-based, 384-well | hit rate 1.1% among 86,000 | viability, % at 10 µM (by protocol) | CellTiter-Glo luminescence, 72 h; hits give low values;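 active = viability at or below 30%; inactive = viability above 30%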
A number is an active result; – = inactive; · = not tested or not shown. The full list was thinned out, with hits kept by preference.

SMILES	Fibroblast inh	H69AR inhibit	HCT116 PTEN-null	HCT116 bCat-KO	HUVEC prolif 384
O=C(NC(=S)Nc1nc2c(ccc3ccccc32)s1)c1cccs1	·	·	–	–	·
COc1cccc(C2=NC(C)(C)NC(c3ccccc3O)C2)c1 (stereo unspecified)	–	1.1	–	–	–
Cc1nn(-c2ccccn2)c2c1-c1nc(N)ncc1CC2	–	–	–	–	–
C=CCOc1ccc(/C=N/NC(=O)C(=O)Nc2ccccn2)cc1OC	·	·	–	–	·
CCc1cc2c(=O)c(-c3ccc4c(c3)OCCO4)coc2cc1OC(=O)c1ccco1	–	15	–	–	–
Cc1ccc(C(=O)Nc2ncc(C)s2)o1	–	–	–	–	–
Nc1cc(C(F)(F)F)cc2c1SCC(=O)N2	·	·	–	–	·
CC(C)OC(=O)c1nn2c(C(F)(F)F)cc(-c3ccc(Br)o3)nc2c1Br	–	35	–	–	–
COc1ccccc1-c1c(C)nn2c(N3CCC(C(N)=O)CC3)cc(C)nc12	–	–	–	–	–
CCc1nc2ccccc2c(C(=O)OCC(=O)Nc2cccc(S(=O)(=O)N3CCOCC3)c2)c1C	–	22.5	–	–	–
Cc1cccc(Nc2nc(-c3ccc4c(c3)OCCO4)cs2)c1	–	22	–	–	–
COc1ccc(-n2nnnc2S(=O)(=O)CC(=O)N2CCCCC2)cc1	33	2.0	1.3	1.7	–
CC1=CC(C)(C)Nc2ccc(OC(=O)c3ccco3)cc21	·	·	1.3	1.6	·
CC1CC(C)CN(CC(=O)N2CCCc3c2c(=O)oc2ccc(OCc4ccccc4)cc32)C1 (stereo unspecified)	–	–	–	3.5	–
COCCNC(=O)c1ccc2c(c1)NC(=O)CS2	–	–	–	–	–
Cc1noc(C)c1COC(=O)CCCc1c[nH]c2ccccc12	–	–	–	–	–
O=c1oc2ccccc2c2c1C(c1ccc(Cl)cc1)Nc1ccc3ccccc3c1-2 (stereo unspecified)	·	·	–	–	·
O=C(Nc1cc(S(=O)(=O)N2CCCCC2)ccc1O)c1ccccc1NS(=O)(=O)c1ccc(F)c(F)c1	·	·	–	–	·
Cn1cc([N+](=O)[O-])c(C(=O)N/N=C/c2ccc([N+](=O)[O-])cc2)n1	·	·	–	–	·
Cc1ccc2nc(/C(C#N)=C/c3cn[nH]c3-c3ccc(F)cc3)[nH]c2c1	–	14	1.2	1.5	–
COCCCNC(=O)c1cc2c(=O)n3cc(C)ccc3nc2nc1NCC1CCCO1 (stereo unspecified)	·	·	–	–	·
Cc1ccccc1NS(=O)(=O)c1ccc(F)cc1	–	–	–	–	–
O=[N+]([O-])c1ccc(C2Oc3ccccc3C3CC(c4ccccc4)=NN32)s1 (stereo unspecified)	·	·	2.1	3.3	·
Cc1ccc(Cl)cc1N1CCN(C(=O)c2cc3c(=O)[nH]c4ccccc4c3n2C)CC1	·	·	–	5.6	·
CCN(CC)S(=O)(=O)c1ccc(-c2nnc(SCc3nnc(-c4ccccc4)o3)o2)cc1	–	20	–	–	–
SMILES	Fibroblast inh	H69AR inhibit	HCT116 PTEN-null	HCT116 bCat-KO	HUVEC prolif 384
CC1=Nc2nc(N3CCCCC3)c(C#N)c3c4c(nc(c23)N1)N(c1ccc(C(C)C)cc1)C(=O)C4	·	·	–	–	·
Cn1c(=O)c2c(SCc3ccccc3)nc(-c3ccco3)nc2n(C)c1=O	–	–	–	–	–
CCOC(=O)n1c(=O)oc2ccc(Cl)cc21	–	38	–	–	–
O=C(O)CCS(=O)(=O)c1nc(-c2cccs2)cc(C(F)(F)F)n1	–	33	–	–	–
C=CCOc1ccc2c(c1)C(=NO)c1cc(OCC=C)ccc1-2	–	33.6	–	–	–
Cc1cccc2cc(C#N)c(SCC(=O)NCc3cccs3)nc12	·	·	–	–	·
S=C(NCCCN1CCOCC1)Nc1ccc(Cl)c(Cl)c1	·	·	–	–	·
CCOC(=O)c1ccc(NC2=CC(=O)C(=O)c3ccccc32)cc1	3.9	–	–	1.4	5.4
CC(NC(=O)c1cc(-c2ccc(Br)cc2)on1)c1ccccc1 (stereo unspecified)	–	22	–	–	–
COc1cccc(/C=C(/C#N)c2ccc(F)cc2)c1OCc1cccc(C(=O)O)c1	·	·	–	–	·
O=C(Nc1ccc(Cl)cc1)N1CCCN(Cc2ccccc2F)C1	–	–	–	–	–
CC(C)C(C)(C#N)NC(=O)CSc1nc2scc(-c3ccc(F)cc3)c2c(=O)n1Cc1ccccc1 (stereo unspecified)	·	·	–	–	·
CN(C)S(=O)(=O)c1cccc(NC(=S)NN=C(Cc2ccccc2)Cc2ccccc2)c1	·	·	–	–	·
COc1cccc([C@@H]2Oc3ccc(OC)cc3C(=O)[C@H]2OC(=O)N[C@H](C)C2CCCCC2)c1	·	·	–	–	·
COc1ccc(-c2nn(-c3ccccc3)cc2/C=N/NC(=O)c2ccc(Br)o2)cc1	·	·	–	5.0	·
O=c1cnn(-c2ccccc2)c(-c2ccccc2)c1	–	25	–	–	–
C1CCN(CCCNC2C3CC4CC(C3)CC2C4)C1 (stereo unspecified)	·	·	–	–	·
CC(C)c1ccc(NC(=O)N(CCc2nc3ccccc3[nH]2)C2CCCC2)cc1	–	32	–	–	–
CCOC(=O)c1[nH]c(C)c(C(=O)NCc2ccc(C)cc2)c1C	–	–	–	–	–
CCOc1c(OC)cccc1C1CC(=O)Nc2cc3c(cc21)OCCO3 (stereo unspecified)	–	14.9	–	–	–
COC(=O)Nc1sc2c(c1C(=O)NCc1ccco1)CCC2	–	39	–	–	–
Cc1ccc(COn2c(-c3ccc(Cl)cc3Cl)nc3ncccc32)cc1	–	39	–	–	–
CCNC(=O)CCSc1nnc(-c2ccco2)o1	·	·	–	–	·
CCOC(=O)N1CCC(NC(=O)c2cc3c(-c4cccc(OC)c4)nn(C)c3s2)CC1	–	10	–	–	–
Cc1ccc2[nH]c3c(c2c1)CN(C(=O)CN1CCN(c2cccc(C)c2C)CC1)CC3	–	–	–	–	–
SMILES	Fibroblast inh	H69AR inhibit	HCT116 PTEN-null	HCT116 bCat-KO	HUVEC prolif 384
COc1ccc(Nc2cc(C)nc3nc(C)nn23)cc1Cl	–	–	–	–	–
CCOC(=O)c1sc(=NC(=O)c2cc(OC)c(OC)c(OC)c2)n(C)c1C	–	11.1	–	–	–
Cc1c(CCOC(=O)CC23CC4CC(CC(C4)C2)C3)sc[n+]1CC(=O)c1ccc(Br)cc1	26	1.3	–	4.8	2.2
CCOC(=O)c1ccccc1NC(=O)CN1CCC(n2nnc3cc(F)ccc32)CC1	–	27.1	·	·	–
CCCC1(c2ccccc2)NC(=O)N(CC(=O)Nc2sc(-c3ccccc3)cc2C(=O)OCC)C1=O (stereo unspecified)	22	34	–	–	22
O=C(Nc1nnc(-c2ccccc2Cl)o1)c1ccco1	–	–	–	–	–
CCC1=Nc2cc(C(=O)NCCCOC(C)C)ccc2Sc2ccccc21	–	26	–	–	–
COc1ccc(NC(=O)C2CCCN2S(=O)(=O)c2cccc3cccnc23)c(OC)c1 (stereo unspecified)	–	–	–	–	–
CN(C)c1ccc(O)c2c1CC1CC3[C@@H](N(C)C)C(=O)C(C(N)=O)=C(O)[C@]3(O)C(=O)C1=C2O (stereo partly specified)	–	34.5	–	–	–
C=CCn1c(SCc2c(C)noc2C)nc2ccccc2c1=O	42.5	20.0	–	–	–
Cc1ccc(S(=O)(=O)/C(C#N)=C/c2c(N3CCC(C(N)=O)CC3)nc3c(C)cccn3c2=O)cc1	–	–	–	–	–
O=C(N=Nc1c(O)n(Cc2ccccc2)c2ccccc12)c1cc2ccccc2cc1O	·	·	1.5	1.7	·
Cc1ccc(S(=O)(=O)N2CCC(C(=O)Nc3nnc(-c4ccco4)s3)CC2)cc1	–	38	–	–	–
